# Measured values reported in paper PMC4489446 (Memórias do Instituto Oswaldo Cruz, 2015).
# Legend:
# [1] = tested on: Leishmania infantum promastigotes; assay: In vitro activity against promastigotes; assay type: cell-based; details: 72 h; for IC50: Leishmania infantum; for MPC (minimal parasiticide concentration): promastigotes, 26 °C, mean ± SD
# Outline: (§1)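 Strains: L. amazonensis MHOM/77/LTB0016, L. infantum MHOM/FR/78/LEM75, L. braziliensis MHOM/BR/75/M2 903. Log-phase promastigotes at 5 x 10^5/mL in Schneider's with 10% heat-inactivated FBS; compound added from two-fold DMSO stocks (4 mg/mL–3.9 µg/mL), DMSO at most 0.5%. Incubated 72 h at 26 °C. MPC = geometric mean (4 replicates) of concentrations fully stopping motility, by microscope. Then p-nitrophenyl phosphate, 3 h 37 °C, A405, minus parasite-free drug wells. IC50 by Emax sigmoid fit; at least three repeats.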
# [2] = tested on: Leishmania amazonensis promastigotes; assay: In vitro activity against promastigotes; assay type: cell-based; details: 72 h; for IC50: Leishmania amazonensis; for MPC (minimal parasiticide concentration): promastigotes, 26 °C, mean ± SD
# Outline: as §1
# [3] = tested on: Leishmania braziliensis promastigotes; assay: In vitro activity against promastigotes; assay type: cell-based; details: 72 h; for IC50: Leishmania braziliensis; for MPC (minimal parasiticide concentration): promastigotes, 26 °C, mean ± SD
# Outline: as §1
# [4] = tested on: intracellular amastigotes; assay: Activity against intracellular amastigotes in mouse peritoneal macrophages; assay type: cell-based; details: drug concentrations not toxic to mouse peritoneal macrophages used as host cells; data not shown
# [5] = Cytotoxicity against mammalian cells; assay type: cell-based; details: human, HeLa-KB cells (subline of HeLa, ATCC CCL-17)
# Outline: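 HeLa-KB cells seeded at 4 x 10^4/mL in RPMI-1640 with 10% heat-inactivated FCS and held 24 h (5% CO2). Medium was replaced by test compound in fresh medium, 30 µg/mL to 100 ng/mL, in triplicate, with a podophyllotoxin positive control. After 72 h, alamarBlue for 4 h, then fluorescence at 530/585 nm. CC50 from a nonlinear Emax sigmoid fit; at least three repeats.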
# [6] = tested on: Leishmania amazonensis; assay: Mouse model of experimental cutaneous leishmaniasis, lesion size; assay type: in vivo, BALB/c mice; details: furvina 2 mg/Kg, UC245 100 mg/Kg; for average lesion size with respect to the control group: experiment 2: early lesions, intraperitoneal every 12 h for 14 days, 28 days of follow up; for effect on chronic lesions (in words): experiment 3: chronic lesions, 18 weeks post-infection, every 12 h for 14 days
# Outline: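 Female BALB/c mice (16-18 g, 6-8 weeks) infected intradermally in the footpad with 5 x 10^6 stationary-phase promastigotes. Intraperitoneal dosing every 12 h for 14 days, test compounds in Miglyol 810. Controls were untreated infected mice and amphotericin B (1 mg/Kg in early lesions; 5 mg/Kg every 48 h in chronic). Lesions measured weekly by Vernier calliper; chronic size taken as dorsoplantar × lateral diameter.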
# [7] = tested on: promastigotes of Leishmania amazonensis, Leishmania infantum and Leishmania braziliensis; assay type: cell-based; details: read-out: Average IC50
# Outline: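 IC50 was measured separately for L. amazonensis, L. infantum and L. braziliensis promastigotes. Each assay: 72 h at 26 °C, phosphatase read-out (p-nitrophenyl phosphate, A405), Emax sigmoid fit. The average IC50 is the arithmetic mean of the three species' IC50 values.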
structure (smiles),measurement,setting,value
"C[C@@H]1[C@H](O)[C@@H](C)/C=C/C=C/C=C/C=C/C=C/C=C/C=C/[C@H](O[C@@H]2O[C@H](C)[C@@H](O)[C@H](N)[C@@H]2O)C[C@@H]2O[C@](O)(C[C@@H](O)C[C@@H](O)[C@H](O)CC[C@@H](O)C[C@@H](O)CC(=O)O[C@H]1C)C[C@H](O)[C@H]2C(=O)O [Amphotericin B, amphotericin B, reference compound]",IC50,[1],14 ± 4 nM
same,MPC (minimal parasiticide concentration),[1]; amphotericin B,17 ± 5 nm
same,IC50,[2],29 ± 5 nM
same,MPC (minimal parasiticide concentration),[2]; amphotericin B,55 ± 7 nm
same,IC50,[3],14 ± 3 nM
same,MPC (minimal parasiticide concentration),[3]; amphotericin B,30 ± 6 nm
"O=[N+]([O-])C(Br)=Cc1ccc(Br)o1 [Furvina, 2-bromo-5-(2-bromo-2-nitrovinyl)-furan]",efficacy in reducing the percentage of infected cells,[4],under 50%
same,CC50 at 72 h,[5],13600 ± 2200 nM
same,average lesion size with respect to the control group,[6],59%
same,effect on chronic lesions (in words),[6],progressively decreased lesion sizes
same,IC50,[1],1200 ± 300 nM
same,MPC (minimal parasiticide concentration),[1]; complete arrest of motion,2.9 ± 0.3 µM
same,IC50,[2],800 ± 300 nM
same,MPC (minimal parasiticide concentration),[2]; complete arrest of motion,5.2 ± 0.4 µM
same,IC50,[7],970 nM
same,IC50,[3],900 ± 400 nM
same,MPC (minimal parasiticide concentration),[3]; complete arrest of motion,1.7 ± 0.4 µM
"CC(=Cc1ccc(Br)o1)[N+](=O)[O-] [UC245, 2-bromo-5-(2-methyl-2-nitrovinyl)-furan]",efficacy in reducing the percentage of infected cells,[4],under 50%
same,CC50 at 72 h,[5],16700 ± 1800 nM
same,average lesion size with respect to the control group,[6],55%
same,effect on chronic lesions (in words),[6],did not show any efficacy
same,IC50,[1],900 ± 300 nM
same,MPC (minimal parasiticide concentration),[1]; complete arrest of motion,2.7 ± 0.4 µM
same,IC50,[2],900 ± 200 nM
same,MPC (minimal parasiticide concentration),[2]; complete arrest of motion,6.1 ± 0.4 µM
same,IC50,[7],930 nM
same,IC50,[3],1000 ± 300 nM
same,MPC (minimal parasiticide concentration),[3]; complete arrest of motion,5.7 ± 0.4 µM
"COc1cc([C@@H]2c3cc4c(cc3[C@H](O)[C@H]3COC(=O)[C@H]23)OCO4)cc(OC)c1OC [podophyllotoxin, reference compound]",CC50 at 72 h,[5],5.3 ± 1.4 nM
